In assay [1] the test system is PC-3. Briefly: Antiproliferative activity against human PC3 cells assessed as inhibition of cell proliferation after 3 days in presence of DHT by WST8 assay. Format: functional, cell-based. In a few lines: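 PC-3 cells kept in RPMI-1640 with 10% FBS, then diluted to 20,000 cells/mL in RPMI-1640 with 10% charcoal-stripped FBS. Seeded and held 24 h, then given serial dilutions of compound or DMSO with 1 nM DHT for 3 days. WST-8 added for 2 h, absorbance at 450 nm. Viability normalized to vehicle-treated cells as 1.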
For orientation: Tetrazolium dyes change colour on reduction, which living cells bring about.

Assay [2] has as its target T1, Androgen receptor (Mus musculus) (UniProt P19091).
T1 sequence (whole entry): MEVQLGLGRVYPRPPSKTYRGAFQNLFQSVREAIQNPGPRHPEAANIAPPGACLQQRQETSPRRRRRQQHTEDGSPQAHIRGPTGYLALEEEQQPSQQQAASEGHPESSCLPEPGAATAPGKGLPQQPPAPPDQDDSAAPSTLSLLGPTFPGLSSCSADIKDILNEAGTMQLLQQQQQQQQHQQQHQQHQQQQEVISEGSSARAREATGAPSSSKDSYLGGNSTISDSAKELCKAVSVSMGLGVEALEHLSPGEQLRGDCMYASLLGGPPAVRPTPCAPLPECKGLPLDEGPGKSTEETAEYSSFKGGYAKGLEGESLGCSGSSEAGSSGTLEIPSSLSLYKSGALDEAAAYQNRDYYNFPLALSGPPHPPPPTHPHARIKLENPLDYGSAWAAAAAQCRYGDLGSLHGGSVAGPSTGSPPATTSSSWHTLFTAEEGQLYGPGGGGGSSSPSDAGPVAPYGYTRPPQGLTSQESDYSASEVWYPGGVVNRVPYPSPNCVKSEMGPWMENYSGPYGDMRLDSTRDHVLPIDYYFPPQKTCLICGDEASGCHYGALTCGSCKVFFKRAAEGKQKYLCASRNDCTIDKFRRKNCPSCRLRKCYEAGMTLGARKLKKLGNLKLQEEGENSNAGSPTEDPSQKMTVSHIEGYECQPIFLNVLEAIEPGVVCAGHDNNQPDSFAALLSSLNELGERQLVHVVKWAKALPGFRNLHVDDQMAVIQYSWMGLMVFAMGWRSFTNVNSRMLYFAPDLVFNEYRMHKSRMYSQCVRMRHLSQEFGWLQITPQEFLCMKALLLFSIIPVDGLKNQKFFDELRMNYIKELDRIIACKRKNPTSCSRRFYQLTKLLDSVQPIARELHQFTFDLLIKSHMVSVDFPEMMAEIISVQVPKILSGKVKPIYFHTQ
Briefly: Antagonist activity at AR in mouse SC3 cells assessed as inhibition of DHT-induced cell proliferation up to 10 uM after 3 days by CCK8 assay. In kind it is cell-based. In a few lines:
(§1)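 SC-3 cells diluted to 20,000 cells/mL in MEM α with 2% charcoal-stripped FBS, seeded and held 24 h, then given compound or DMSO with 1 nM DHT for 3 days at 37°C, 5% CO2. Read-out: WST-8 (CCK-8) for 2 h, absorbance at 450 nm. Compounds screened first at 10 µM. IC50 measured over 0.01–10 µM when inhibition exceeded 50%, taken as the level halving DHT-induced growth versus control. Triplicate or more.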

In assay [3] the target is T1, Androgen receptor (Mus musculus). The experiment in a line: Agonist activity at AR in mouse SC3 cells assessed as effect on cell proliferation after 3 days by CCK8 assay. Format: cell-based. Put shortly: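 SC-3 cells diluted to 20,000 cells/mL in MEM α with 2% charcoal-stripped FBS, seeded and held 24 h, then given serial dilutions of compound alone (DMSO as dilution control). Incubated 3 days at 37°C, 5% CO2. WST-8 (Cell Counting Kit-8) added for 2 h, absorbance read at 450 nm.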

Assay [4] shares this target. The experiment in a line: Antagonist activity at AR in mouse SC3 cells assessed as inhibition of DHT-induced cell proliferation at 10 uM after 3 days by CCK8 assay relative to control. In kind it is cell-based. In a few lines:
as §1

Assay [5] can be described thus: Antagonist activity at AR in mouse SC3 cells assessed as inhibition of DHT-induced cell proliferation after 3 days by CCK8 assay.

Activity calls are given as the source filed them. The rule behind the calls is not given here.

inhibition, Activity and IC50 data for 39 compounds are collected here from ChEMBL document CHEMBL4152364, “Structure-activity relationship of novel (benzoylaminophenoxy)phenol derivatives as anti-prostate cancer agents” (Bioorg Med Chem, 2018).

A word on the inhibition: it is the relative decrease from the control value, in per cent. For the compound `C[C@](O)(CS(=O)(=O)c1ccc(F)cc1)C(=O)Nc1ccc(C#N)c(C(F)(F)F)c1`, in assay [1], the inhibition result is “inactive”. Take `COc1ccc(C(=O)Nc2ccc(Oc3cccc(O)c3)cc2)cc1`: the inhibition result in assay [2] is “inactive”. The result in assay [3] was inactive. Regarding `CN(C)c1ccccc1C(=O)Nc1cccc(Oc2ccc(O)cc2)c1`, the inhibition in assay [4] is more than 50%. Moreover, the outcome in assay [3] was inactive. Consider `CN(C)c1cccc(C(=O)Nc2ccc(Oc3cccc(O)c3)cc2)c1`, for which, in assay [2], the inhibition entry is “inactive”. For the same compound, the result in assay [3] was inactive. With `COc1ccccc1C(=O)Nc1cccc(Oc2cccc(O)c2)c1`, in assay [2], the inhibition result is “inactive”. The result in assay [3] was inactive. Take `COc1ccc(C(=O)Nc2cc(Oc3ccc(O)cc3)ccc2C)cc1`: in assay [3], the outcome was inactive. Take `COc1cccc(C(=O)Nc2cc(F)c(Oc3ccc(O)cc3)c(F)c2)c1`: the inhibition in assay [4] is more than 50%; in assay [1] it was “Dose-dependent effect”. Besides, the outcome in assay [3] was inactive.

Take `COc1cccc(C(=O)Nc2ccc(Oc3ccc(O)cc3)cc2F)c1`: the inhibition in assay [4] is more than 50%; in assay [1], “Dose-dependent effect”. Moreover, the outcome in assay [3] was inactive. In the case of `COc1cccc(C(=O)Nc2ccc(Oc3ccc(O)cc3)c(C(F)(F)F)c2)c1`, in assay [4], the inhibition was more than 50%. Also, in assay [3], the outcome was inactive. Taken in the same sequence, the figures for `COc1cccc(C(=O)Nc2ccc(Oc3ccc(O)cc3)cc2Cl)c1` were more than 50% and “inactive”. As for `COc1cccc(C(=O)N(C)c2cccc(Oc3ccc(O)cc3)c2)c1`, the inhibition result in assay [2] is “inactive”. The result in assay [3] was inactive.

For `CN(C)c1ccccc1C(=O)Nc1cccc(Oc2cccc(O)c2)c1`, the inhibition result in assay [2] is “inactive”. For the same compound, the outcome in assay [3] was inactive. Turning to `COc1cccc(C(=O)N(C)c2ccc(Oc3ccc(O)cc3)c(C)c2)c1`, the inhibition in assay [4] is more than 50%. Also, the outcome in assay [3] was inactive.

Consider `COc1ccc(C(=O)Nc2cccc(Oc3cccc(O)c3)c2)cc1`, for which the result in assay [3] was inactive. On to `COc1cccc(C(=O)Nc2ccc(Oc3ccc(O)cc3)c(Br)c2)c1`, for which the inhibition in assay [4] is more than 50%. In addition, the outcome in assay [3] was inactive. On to `COc1cccc(C(=O)Nc2ccc(Oc3ccc(O)cc3)c(Cl)c2)c1`, for which the inhibition is more than 50% in assay [4] and “Dose-dependent effect” in assay [1]. Also, the outcome in assay [3] was inactive. In the case of `COc1cccc(C(=O)Nc2ccc(Oc3ccc(O)cc3)cc2O)c1`, in assay [2], the inhibition result is “inactive”. Also, the outcome in assay [3] was inactive. Turning to `CN(C)c1ccc(C(=O)Nc2ccc(Oc3cccc(O)c3)cc2)cc1`, the inhibition in assay [4] is more than 50%. The outcome in assay [3] was inactive. For `COc1cccc(C(=O)Nc2ccc(Oc3ccc(O)cc3)c(F)c2F)c1`, the inhibition was more than 50% in assay [4] and “Dose-dependent effect” in assay [1]. For the same compound, the outcome in assay [3] was inactive.

Regarding `CN(C)c1ccccc1C(=O)Nc1ccc(Oc2cccc(O)c2)cc1`, the inhibition result in assay [2] was “inactive”. Besides, the result in assay [3] was inactive.

For `CN(C)c1ccc(C(=O)Nc2cccc(Oc3ccc(O)cc3)c2)cc1`, in assay [4], the inhibition was more than 50%. The outcome in assay [3] was inactive. Consider `CN(C)c1cccc(C(=O)Nc2cccc(Oc3cccc(O)c3)c2)c1`, for which, in assay [3], the result was inactive. As for `COc1cccc(C(=O)Nc2ccc(Oc3ccc(O)cc3)c(F)c2)c1`, the values for the inhibition in assay [4] and in assay [1] were more than 50% and “Dose-dependent effect”, respectively. Moreover, the outcome in assay [3] was inactive. In the case of `COc1cccc(C(=O)Nc2ccc(Oc3ccc(O)cc3)c(C#N)c2)c1`, the inhibition entry in assay [2] is “inactive”. Besides, the outcome in assay [3] was inactive.

Take `COc1ccc(C(=O)N(C)c2cccc(Oc3ccc(O)cc3)c2)cc1`: in assay [2], the inhibition result is “inactive”. Besides, in assay [3], the result was inactive.

As to `COc1ccccc1C(=O)Nc1cccc(Oc2ccc(O)cc2)c1`, the result in assay [3] was inactive. On to `COc1cccc(C(=O)Nc2ccc(Oc3ccc(O)cc3)cc2C)c1`, for which, in assay [4], the inhibition was more than 50%. The outcome in assay [3] was inactive. `CN(C)c1cccc(C(=O)Nc2cccc(Oc3ccc(O)cc3)c2)c1`: the inhibition result in assay [2] is “inactive”. The result in assay [3] was inactive. Turning to `COc1cccc(C(=O)Nc2cccc(Oc3cccc(O)c3)c2)c1`, in assay [3], the outcome was inactive. The same measure, in the same setting: the value for `COc1ccc(C(=O)Nc2ccc(C)c(Oc3ccc(O)cc3)c2)cc1` was “inactive”; that for `COc1cccc(C(=O)Nc2ccc(Oc3cccc(O)c3)cc2)c1` was “inactive”. As to `COc1cccc(C(=O)Nc2cccc(Oc3ccc(O)cc3)c2)c1`, in assay [2], the inhibition result is “inactive”. Besides, in assay [3], the result was inactive.

By IC50 is commonly meant the concentration that gives 50% inhibition. Consider `COc1cccc(C(=O)Nc2ccc(Oc3ccc(O)cc3)c(C)c2)c1`, for which the inhibition in assay [4] is more than 50%; in assay [1], “Dose-dependent effect”. Besides, the IC50 in assay [5] is 750 nM. In the case of `COc1ccccc1C(=O)Nc1ccc(C)c(Oc2ccc(O)cc2)c1`, the inhibition in assay [4] is more than 50%. Besides, in assay [3], the result was inactive. Take `COc1ccc(C(=O)Nc2cccc(Oc3ccc(O)cc3)c2C)cc1`: the outcome in assay [3] was inactive. Regarding `COc1ccccc1C(=O)Nc1ccc(Oc2cccc(O)c2)cc1`, the inhibition result in assay [2] is “inactive”. In assay [3], the outcome was inactive. For `COc1cccc(C(=O)Nc2cc(Cl)c(Oc3ccc(O)cc3)c(Cl)c2)c1`, the inhibition in assay [4] is more than 50%; in assay [1] it was “Dose-dependent effect”. For the same compound, the result in assay [3] was inactive. On to `COc1cccc(C(=O)Nc2ccc(Oc3ccc(O)cc3)cc2OC)c1`, for which, in assay [4], the inhibition is more than 50%. Further, the result in assay [3] was inactive. `COc1ccc(C(=O)Nc2cccc(Oc3ccc(O)cc3)c2)cc1`: in assay [3], the outcome was inactive.
